Results: publication PMC7941214 (Journal of medicinal chemistry, 2019)
Values joined by “and” are separate entries in the source; they are usually repeats but may differ in a detail not shown here. Identical values can stand only once.

Key:
[1] = system: E. faecium ATCC 700221; assay: Broth microdilution MIC/MBC, E. faecium; format: cell-based, Enterococcus faecium; settings: for MIC E. faecium ATCC 700221: value before the parentheses, two values = two repeats; for MBC E. faecium ATCC 700221: value in parentheses
How it was run: (§1)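 CLSI broth microdilution in cation-adjusted Mueller–Hinton broth. Log-phase cultures were diluted to 7.5 × 10^5 CFU/mL, then mixed 1:1 with 2-fold serial dilutions of gold complexes from DMSO or water stocks, in triplicate, and held 37 °C, 18 h, static. MIC: lowest concentration giving >90% inhibition by OD600 against medium-only and bacteria-only wells. […] E. coli ATCC 25922 quality control was checked each run with ciprofloxacin and […].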

[2] = system: S. aureus JE2 (USA300); assay: Broth microdilution MIC/MBC, S. aureus; format: cell-based, Staphylococcus aureus; settings: for MIC S. aureus JE2 (USA300): value before the parentheses, two values = two repeats; for MBC S. aureus JE2 (USA300): value in parentheses
How it was run: as §1

[3] = system: E. cloacae NCTC 13405; assay: Broth microdilution MIC/MBC, E. cloacae; format: cell-based, Enterobacter cloacae; settings: for MIC E. cloacae NCTC 13405: value before the parentheses, two values = two repeats; for MBC E. cloacae NCTC 13405: value in parentheses
How it was run: as §1

[4] = system: P. aeruginosa NCTC 13437; assay: Broth microdilution MIC/MBC, P. aeruginosa; format: cell-based, Pseudomonas aeruginosa; settings: for MIC P. aeruginosa NCTC 13437: value before the parentheses, two values = two repeats; for MBC P. aeruginosa NCTC 13437: value in parentheses
How it was run: as §1

[5] = system: K. pneumoniae ATCC 700603; assay: Broth microdilution MIC/MBC, K. pneumoniae; format: cell-based, Klebsiella pneumoniae; settings: for MIC K. pneumoniae ATCC 700603: value before the parentheses, two values = two repeats; for MBC K. pneumoniae ATCC 700603: value in parentheses
How it was run: as §1

[6] = Log P determination; settings: n-octanol/water, Au by FAAS
[7] = system: E. coli ATCC 25922; assay: Broth microdilution MIC/MBC, E. coli; format: cell-based, Escherichia coli; settings: for MIC E. coli ATCC 25922: value before the parentheses, two values = two repeats; for MBC E. coli ATCC 25922: value in parentheses
How it was run: as §1

[8] = system: A. baumannii NCTC 13420; assay: Broth microdilution MIC/MBC, A. baumannii; format: cell-based, Acinetobacter baumannii; settings: for MIC A. baumannii NCTC 13420: value before the parentheses, two values = two repeats; for MBC A. baumannii NCTC 13420: value in parentheses

| Structure (SMILES) | MIC E. faecium ATCC 700221 [1] | MBC E. faecium ATCC 700221 [1] | MIC S. aureus JE2 (USA300) [2] | MBC S. aureus JE2 (USA300) [2] | MIC E. cloacae NCTC 13405 [3] | MBC E. cloacae NCTC 13405 [3] | fold enhancement of activity over auranofin, E. cloacae ([3]; vs auranofin) | MIC P. aeruginosa NCTC 13437 [4] | MBC P. aeruginosa NCTC 13437 [4] | MIC K. pneumoniae ATCC 700603 [5] | MBC K. pneumoniae ATCC 700603 [5] | log P [6] | MIC E. coli ATCC 25922 [7] | MBC E. coli ATCC 25922 [7] | MIC A. baumannii NCTC 13420 [8] | MBC A. baumannii NCTC 13420 [8] | fold enhancement of activity over auranofin, S. aureus ([2]; vs auranofin) | fold enhancement of activity over auranofin, E. coli ([7]; vs auranofin) | fold enhancement of activity over auranofin, E. faecium ([1]; vs auranofin) | MIC S. aureus [2] |
| --- | --- | --- | --- | --- | --- | --- | --- | --- | --- | --- | --- | --- | --- | --- | --- | --- | --- | --- | --- | --- |
| CC[PH](CC)(CC)[Au][S]C1OC(CO)C(O)C(O)C1O [Compound 10, (1-Thio-β-D-galatopyranosato)(triethylphosphine) Gold(I)] | 0.1 µM and 0.2 µM | 0.5 µM | 0.02 µM | 0.1 µM | 63 µM | 63 µM | 3 | 251 µM | 251 µM | 251 µM | 251 µM | −0.73 | 16 µM | 16 µM | 31 µM | 31 µM | – | – | – | – |
| CC[PH](CC)(CC)[Au][S]C1OC(CO)C(O)C(O)C1O [Compound 11, (1-Thio-D-mannopyranosato)(triethylphosphine) Gold(I)] | 0.1 µM and 0.06 µM | 0.5 µM | – | 0.1 µM | 125 µM | 251 µM | – | 502 µM | 502 µM | 502 µM | 502 µM | −0.59 | 16 µM | 16 µM | 31 µM | 63 µM | – | – | – | – |
| CC[P+](CC)(CC)[Au-][S][C@@H]1OC(CO)[C@@H](O)[C@H](O)C1NC(C)=O (stereo partly drawn) [Compound 12, (2-Acetamido-2-deoxy-1-thio-β-D-glucopyranosato)-(triethylphosphine) Gold(I)] | 0.05 µM and 0.1 µM | 0.5 µM | 0.02 µM | 0.05 µM | 116 µM | 232 µM | – | 464 µM | 464 µM | 464 µM | 464 µM | −0.89 | 7 µM and 4 µM | 7 µM | 15 µM and 29 µM | 116 µM | 2–3 | 2–3 | – | – |
| CC[PH](CC)(CC)[Au][O]C1OC(CO)C(OC2OC(CO)C(O)C(O)C2O)C(O)C1O [Compound 13, [β-D-Galactopyranosyl-(1→4)-β-D-glucopyranosato]-(triethylphosphine) Gold(I)] | 0.09 µM | 0.4 µM | – | 0.09 µM | 190 µM | 190 µM | – | 381 µM | 381 µM | 381 µM | 381 µM | – | 24 µM | 24 µM | 24 µM and 48 µM | 190 µM | – | – | – | – |
| CC[PH](CC)(CC)[Au][S]C1OC(CO)C(OC2OC(CO)C(O)C(O)C2O)C(O)C1O (stereo not shown) [Compound 14] | – | 0.4 µM | – | 0.09 µM | 190 µM | 190 µM | – | 381 µM | 381 µM | >381 µM | – | −1.69 | 12 µM | 12 µM | 24 µM | 24 µM | – | – | – | – |
| CC[PH](CC)(CC)[Au][S]c1ccccc1 [Compound 15, (Benzenethiolato)(triethylphosphine) Gold(I)] | 0.6 µM | 1 µM | 0.02 µM | 0.6 µM | 75 µM | 603 µM | – | 302 µM | 302 µM | >603 µM | – | 2.20 | 151 µM | 151 µM | – | > 603 µM | – | – | – | – |
| CC[PH](CC)(CC)[Au][S]c1ccccc1N [Compound 16, (2-Aminobenzenethiolato)(triethylphosphine) Gold(I)] | 0.02 µM | 0.1 µM | 0.009 µM | 0.6 µM | – | – | – | 291 µM | 291 µM | 146 µM | 146 µM | 0.61 | 36 µM | 36 µM | 18 µM and 36 µM | 18 µM | – | – | more than 7 | in the nanomolar range |
